Source: PubChem BioAssay (several laboratories)
A selection: hits, their analogues and other compounds. The true share with any hit is near 5%.
CSC inhib = cancer stem cell inhibition. cancer stem cell-like cells viability, luminescence. inhibition, % at 7.5 µM. actives 1.1% (n = 300,000); in the data active means inhibition above about 75%; inconclusive means no clear call, values can overlap the other calls; tested in HMLE shEcad cells
XBP1 UPR activ = adaptive UPR (XBP1) activation | CHO-XBP1 luciferase reporter, IRE1-XBP1 UPR activation, luminescence; percent of tunicamycin response, DMSO as zero | activation, % at 20 µM | actives 0.33% (n = 330,000);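 active means versus positive control, 20 µM dose yields 30% or more activation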;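 further: 100% = tunicamycin at 10 µg/mL and 0% = DMSO only wells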
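Signal: luciferase luminescence; Assay system: CHO-XBP1 luciferase reporter cells; Amount: one thousand reporter cells per well; Dosing: 20 µM single concentration, DMSO 1%; Benchmarks: high control tunicamycin 10 µg/mL final, low control DMSO vehicle only; Schedule: 6 h compound exposure at 37 °C, 5% CO2; Evaluation: percent activation relative to tunicamycin reference.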
CHOP UPR activ = apoptotic UPR (CHOP) activation; CHO-CHOP luciferase reporter, luminescence; percent of tunicamycin response over DMSO baseline; actives 0.34% (n = 330,000); activation, % at 10 µM;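 active means at 10 µM dose, activation of 40% or more, normalized to positive control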;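 further: 100% = tunicamycin at 10 µg/mL and 0% = DMSO alone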
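System: CHO-CHOP luciferase reporter cell line; amount: 500 cells/well; buffer or medium: F12 medium containing 10% fetal bovine serum; incubation: 6 h compound exposure at 37 °C after overnight seeding; measured by: luciferase luminescence after 10 min with Steady-Glo reagent; evaluation: % reporter activation, DMSO baseline versus tunicamycin full activation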
Mdm2-MdmX inh = disrupts the human Mdm2-MdmX interaction; inhibition, % at 8 µM; actives 3% (n = 330,000); SaOS-2 split-luciferase Mdm2/MdmX complementation, luminescence; AID 485346;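 active means inhibition of at least 50% at 8 µM in the primary screen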
T cruzi inh = T. cruzi replication inhibition | T. cruzi beta-gal in NIH3T3, luminescence, 90 h | inhibition, % (test concentration not listed) | actives 1.4% (n = 300,000) | AID 1885;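 active means mean inhibition across valid replicates above about 55%, limit read from the data; inconclusive means mean below that limit but half or more replicates reach it; inactive means mean below it, under half of replicates reach it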;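 further: signal also drops with host cell toxicity which is not excluded here; 0% = plate median of DMSO wells and 100% = zero luminescence signal; higher percent means less beta-gal luminescence so fewer parasites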
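Incubation – ≥90 h infection period, 3 h prior cell attachment · System – NIH/3T3 fibroblasts plus reporter T. cruzi · Doses – compound pinned at 50 nL/well, DMSO · Read-out basis – percent inhibition of parasite-derived β-gal signal · Signal – luminescent β-galactosidase signal after 60 min lysis · Also added – 5000 T. cruzi trypomastigotes/well · Medium – Low-serum DMEM with 2% FBS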
Beta apoptosis = blocks beta cell apoptosis; INS-1E cytokine-induced death, ATP luminescence, 48 h; percent of positive-control rescue, neutral wells zero; protection from apoptosis, % (test concentration not listed); actives 0.8% (n = 300,000); AID 435005;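 active means Every replicate reaches about 75%, or at least half do and their mean reaches it too, limit read from the data; inconclusive means At least half of replicates reach the limit but their mean does not; inactive means Under half of replicates reach the limit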;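 further: 0% = cytokine-treated negative control wells and 100% = positive control rescue; higher means more ATP so stronger rescue from cytokine killing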
Mdm2 MdmX conf = human Mdm2/MdmX binding inhibition, confirmed; luminescent assay; inhibition, % at 8 µM; shares compounds with Mdm2-MdmX inh; AID 489028; actives 55% (n = 10,000); in the data active means inhibition above about 40%
Full FLuc ctr = counter-screen for Mdm2/MdmX inhibitors: full-length luciferase; actives 77% (n = 6,200); shares compounds with Mdm2-MdmX inh; inhibition, % at 8 µM; SaOS-2 full-length luciferase counterscreen, luminescence;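 active means mean inhibition at 8 µM reaching about 37%, which flags the compound as non-specific, limit read from the data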;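 further: p53-null SaOS-2 cells with luciferase driven by a doxycycline-inducible promoter; compound on cells about two nights before reading with doxycycline added after day one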
An asterisk follows results filed as active; ? = inconclusive; / = not tested or not shown.

SMILES | CSC inhib | XBP1 UPR activ | CHOP UPR activ | Mdm2-MdmX inh | T cruzi inh | Beta apoptosis | Mdm2 MdmX conf | Full FLuc ctr
COc1cccc(-c2nc(-c3ccccn3)no2)c1 | 17 | -5 | -9 | 55* | 0 | / | 33 | 57*
CCOc1cc(C(=O)O/N=C(\N)c2ccc([N+](=O)[O-])cc2)cc(OCC)c1OCC | -12 | 2 | 5 | 67* | 25 | 0 | 46* | 92*
CN(C)CCNc1c2c(nc3ccccc13)CCC2 | 11 | -5 | 0 | 17 | 52 | 6 | / | /
CCOc1ccc(CCNC(=O)COC(=O)c2oc3ccccc3c2COC)cc1OCC | -5 | -2 | -1 | 2 | / | -7 | / | /
COc1ccc2c(c1)O[C@H](c1ccc3c(c1)OCO3)[C@@H](OC(=O)Nc1cc(OC)c(OC)c(OC)c1)C2=O | -20 | 4 | 0 | 61* | 20 | / | 62* | 67*
O=C(Nc1cc(Cl)ccc1Cl)c1cc(-c2ccco2)on1 | -5 | 3 | 4 | 62* | 7 | -3 | 12 | /
Cc1cccc(N2CCN(C(=O)c3cccc(N4CCCC4=O)c3)C(C)C2)c1 (stereo not drawn) | -4 | -3 | -1 | 55* | -18 | 7 | 60* | 50*
COc1cc(OC)cc(-c2c(-c3cccs3)c3cc(-c4ccc(C(N)=O)cc4)ccc3n2C)c1 | / | 9 | 3 | 86* | / | 22 | -16 | /
CCN1CCN(C(=O)CN(c2ccccc2C)S(C)(=O)=O)CC1 | -14 | 0 | 2 | 17 | -4 | -6 | / | /
COc1cc(OC)c(C(=O)O/N=C(\N)c2ccccn2)cc1OC | -9 | 6 | 2 | 46 | 5 | 6 | / | /
Cc1ccc(CCNC(=O)CC(C)CC2=NS(=O)(=O)c3ccccc3N2)cc1 (stereo not drawn) | -4 | 1 | 3 | 6 | -6 | -3 | / | /
COC(=O)c1ccc(N2CCCCC2)c(NS(=O)(=O)c2ccc(C)cc2)c1 | / | -2 | -1 | 65* | 47 | / | 57* | 62*
CCN1C(=O)CS/C1=N\S(=O)(=O)c1ccc(Cl)cc1 | 6 | -1 | 0 | -17 | 7 | 0 | / | /
COc1ccc(S(=O)(=O)Nc2nc3ccccc3nc2Nc2cccc(C(=O)O)c2)cc1 | 1 | -7 | 1 | 2 | -10 | -5 | / | /
Cc1ccc(C(=O)NCC(=O)N2CCN(c3cccc(Cl)c3)CC2)s1 | -3 | 0 | 0 | 5 | / | -3 | / | /
C=CC[C@H](CC(=O)NCCO)C(=O)NC[C@@H](OC(=O)[C@@H](CC=C)CC(=O)OC(C)(C)C)c1ccccc1 | 4 | -3 | -1 | 17 | / | 1 | / | /
COc1ccc(-c2c[n+]3c4n2CCCCC4=C(c2ccccc2)C3)cc1 | / | 0 | 0 | 67* | 62* | / | 17 | /
O=C(CCC(=O)Nc1cccc(Cl)c1)N/N=C/c1cc([N+](=O)[O-])ccc1O | 14 | 0 | 0 | 42 | -5 | 29 | / | /
Brc1ccc2ncnc(NCc3ccco3)c2c1 | 3 | -3 | 1 | 57* | 14 | 3 | 22 | /
COCCNC(=O)c1cn(C)c2ccccc2c1=O | -11 | -3 | 1 | 4 | -4 | -4 | / | /
Cc1nc(NCc2ccco2)c2c3c(sc2n1)CCC3 | 2 | -1 | -1 | 72* | -19 | -20 | 33 | /
Cc1cc(=O)oc2cc(OCc3cc4c(cc3Cl)OCO4)ccc12 | -13 | 21 | 8 | 89* | 4 | 8 | -18 | /
CC(C)C[C@H](NC(=O)c1nc[nH]c1C(=O)N1CCN(C(=O)OC(C)(C)C)CC1)C(=O)OCc1ccccc1 | / | -1 | 2 | 35 | 1 | -2 | / | /
